Data taken from ChEMBL document CHEMBL1649083, “Discovery of novel inhibitors of the NorA multidrug transporter of Staphylococcus aureus” (2011).
Converted amounts (≈) assume the structure as drawn.

Assays:
Staphylococcus aureus [1] = assay: Antibacterial activity against Staphylococcus aureus 1199 expressing wild type NorA by microdilution technique
Staphylococcus aureus [2] = assay: Potentiation of ciprofloxacin MIC against NorA deficient Staphylococcus aureus K1902 by microdilution technique; assay type: functional
Procedure, shortened: (§1)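 MICs run in duplicate by broth microdilution following CLSI guidelines. Ciprofloxacin MICs were also determined with scalar dilutions of freshly prepared test compound solutions in checkerboard combination format. Strain panel: SA-K1902 (norA-), SA-K2378 (norA++), SA-1199 (norA wild-type), SA-1199B (norA++, GrlA A116E) and ATCC 25923 wild-type control.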

[3] = target: T1, Quinolone resistance protein NorA (Staphylococcus aureus) (UniProt P0A0J7); assay: Inhibition of NorA in Staphylococcus aureus 1199 assessed as reduction in ciprofloxacin MIC by microdilution technique
T1 sequence (whole entry): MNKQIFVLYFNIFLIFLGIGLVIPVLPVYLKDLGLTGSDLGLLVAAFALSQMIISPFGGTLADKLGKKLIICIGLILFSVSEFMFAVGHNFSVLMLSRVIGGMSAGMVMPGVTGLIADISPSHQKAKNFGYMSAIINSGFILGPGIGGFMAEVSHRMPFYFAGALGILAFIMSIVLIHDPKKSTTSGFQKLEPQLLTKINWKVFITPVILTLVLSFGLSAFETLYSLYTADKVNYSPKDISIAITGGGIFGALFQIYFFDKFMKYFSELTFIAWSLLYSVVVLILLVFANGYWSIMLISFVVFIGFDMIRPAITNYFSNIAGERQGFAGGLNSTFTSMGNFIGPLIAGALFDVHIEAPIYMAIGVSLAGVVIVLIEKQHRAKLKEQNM
Procedure, shortened: (§2)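 Checkerboard combination: fresh scalar dilutions of test compound crossed with ciprofloxacin dilutions. Ciprofloxacin MIC determined by broth microdilution per CLSI guidelines, in duplicate. The result is the fold reduction in ciprofloxacin MIC relative to ciprofloxacin alone, read at the stated test-compound concentration. Reserpine served as reference inhibitor.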

Staphylococcus aureus [4] = assay: Antibacterial activity against NorA deficient Staphylococcus aureus K1902 by microdilution technique; assay type: functional
Procedure, shortened: (§3)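 Intrinsic MIC of each test compound, run alone, by broth microdilution per CLSI guidelines, in duplicate.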

[5] = target: T1, Quinolone resistance protein NorA (Staphylococcus aureus); assay: Inhibition of NorA in Staphylococcus aureus 1199B assessed as reduction in ethidium bromide efflux at 50 uM by fluorimetry after 5 mins
Procedure, shortened: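 S. aureus SA-1199B (NorA overexpressing via promoter up-mutation; GrlA A116E), EtBr-loaded cells. EtBr loss measured fluorometrically over a 5 min time course, in duplicate, as mean total efflux. Percent reduction calculated versus efflux without compound. Test compound at 50 μM; increasing concentrations were also run for dose-response profiles.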

Staphylococcus aureus [6] = assay: Antibacterial activity against wild type Staphylococcus aureus ATCC 25923 by microdilution technique; assay type: functional
Procedure, shortened: as §3

[7] = target: T1, Quinolone resistance protein NorA (Staphylococcus aureus); assay: Inhibition of NorA in Staphylococcus aureus K2378 assessed as reduction in ciprofloxacin MIC at 1.56 ug/ml by microdilution technique
Procedure, shortened: as §2

Staphylococcus aureus [8] = assay: Antibacterial activity against Staphylococcus aureus 1199B overexpressing wild type NorA and GrlA A116E mutant by microdilution technique; assay type: functional
Procedure, shortened: as §3

Staphylococcus aureus [9] = assay: Antibacterial activity against Staphylococcus aureus 1199B by microdilution technique; assay type: functional
Procedure, shortened: as §1

[10] = target: T1, Quinolone resistance protein NorA (Staphylococcus aureus); assay: Inhibition of NorA in Staphylococcus aureus 1199B expressing GrlA A116E mutant assessed as reduction in ciprofloxacin MIC at 1.56 ug/ml by microdilution technique
Procedure, shortened: as §2

Staphylococcus aureus [11] = assay: Potentiation of ciprofloxacin MIC against wild type Staphylococcus aureus ATCC 25923 by microdilution technique; assay type: functional
Procedure, shortened: as §1

Staphylococcus aureus [12] = assay: Antibacterial activity against Staphylococcus aureus K2378 overexpressing NorA by microdilution technique; assay type: functional
Procedure, shortened: as §3

[13] = target: T1, Quinolone resistance protein NorA (Staphylococcus aureus); assay: Inhibition of NorA in Staphylococcus aureus K2378 assessed as reduction in ciprofloxacin MIC at 12.5 ug/ml by microdilution technique
Procedure, shortened: as §2

[14] = target: T1, Quinolone resistance protein NorA (Staphylococcus aureus); assay: Inhibition of NorA in Staphylococcus aureus 1199B expressing GrlA A116E mutant assessed as reduction in ciprofloxacin MIC at 12.5 ug/ml by microdilution technique
Procedure, shortened: as §2

[15] = target: T1, Quinolone resistance protein NorA (Staphylococcus aureus); assay: Inhibition of NorA in Staphylococcus aureus K2378 assessed as reduction in ciprofloxacin MIC at 3.13 ug/ml by microdilution technique
Procedure, shortened: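 CLSI broth microdilution checkerboard combining ciprofloxacin with scalar dilutions of freshly prepared test compound, in duplicate, against S. aureus SA-K2378 (NorA-overexpressing; SA-K1902 norA-negative as paired strain). Value is the ciprofloxacin MIC reduction with test compound present at the stated fixed concentration.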

[16] = target: T1, Quinolone resistance protein NorA (Staphylococcus aureus); assay: Inhibition of NorA in Staphylococcus aureus 1199B expressing GrlA A116E mutant assessed as reduction in ciprofloxacin MIC at 25 ug/ml by microdilution technique
Procedure, shortened: (§4)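 Ciprofloxacin MICs were measured in duplicate by broth microdilution following CLSI guidelines, alone and in checkerboard combination with scalar dilutions of freshly prepared test compound. Potentiation was scored as the reduction in ciprofloxacin MIC. Strains: SA-1199B (NorA overexpressed via promoter up-mutation, plus GrlA A116E) and ATCC 25923 (wild-type control).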

Staphylococcus aureus [17] = assay: Potentiation of ciprofloxacin MIC against wild type Staphylococcus aureus ATCC 25923 at 3.13 ug/ml by microdilution technique; assay type: functional
Procedure, shortened: as §4

[18] = target: T1, Quinolone resistance protein NorA (Staphylococcus aureus); assay: Inhibition of NorA in Staphylococcus aureus 1199 assessed as reduction in ciprofloxacin MIC at 0.78 ug/ml by microdilution technique
Procedure, shortened: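 Checkerboard combination of ciprofloxacin with freshly prepared test compound in S. aureus SA-1199 (norA wild-type). Ciprofloxacin MIC determined in duplicate by CLSI microdilution in the presence of fixed compound concentrations.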

Row | Compound | MIC (Staphylococcus aureus [1]) | fold change (FC) (Staphylococcus aureus [2]) | fold change (FC) [3] | MIC (Staphylococcus aureus [4]) | inhibition [5] | MIC (Staphylococcus aureus [6]) | fold change (FC) [7] | MIC (Staphylococcus aureus [8]) | MIC (Staphylococcus aureus [9]) | fold change (FC) [10] | fold change (FC) (Staphylococcus aureus [11]) | MIC (Staphylococcus aureus [12]) | fold change (FC) [13] | fold change (FC) [14] | fold change (FC) [15] | fold change (FC) [16] | fold change (FC) (Staphylococcus aureus [17]) | fold change (FC) [18]
1 | CC[C@H]1CCc2nc(SCc3ccc(C(=O)O)cc3)c(C#N)c(C(F)(F)F)c2C1 | 12.5 µg/mL (≈ 29.7 µM) | 2 | 2 | 6.25 µg/mL (≈ 14.9 µM) | 71.7% | 6.25 µg/mL (≈ 14.9 µM) | 16 | 6.25 µg/mL (≈ 14.9 µM) | 15 µM (≈ 6.31 µg/mL) | 2 | 2 | 6.25 µg/mL (≈ 14.9 µM) |  |  |  |  |  | 
2 | C[C@@H](NCc1cccc(OCc2ccccc2)c1)[C@@H](O)c1ccccc1 | 100 µg/mL (≈ 288 µM) | 2 | 2 | 100 µg/mL (≈ 288 µM) | 86.6% | 100 µg/mL (≈ 288 µM) |  | > 100 µg/mL | > 288 µM |  | 2 | 50 µg/mL (≈ 144 µM) | 16 | 4 | 4 | 16 |  | 
3 | CC[C@H](C)N1C(=O)S/C(=C/c2ccc(-c3cc(C(=O)O)ccc3Cl)o2)C1=O | 25 µg/mL (≈ 61.6 µM) | 2 | 2 | 50 µg/mL (≈ 123 µM) | 81% | 50 µg/mL (≈ 123 µM) |  | 50 µg/mL (≈ 123 µM) | 123 µM (≈ 49.9 µg/mL) |  | 2 | 50 µg/mL (≈ 123 µM) | 32 | 8 | 32 |  |  | 
4 | OC(CNCc1cccc(OCc2ccccc2)c1)c1ccccc1 (configuration not stated) |  |  | 4 |  | 88.4% |  |  |  |  |  |  |  |  |  |  |  |  | 
5 | Cc1ccc(S(=O)(=O)Nc2ccc3[nH]c(-c4cccn4C)nc3c2)cc1 | > 100 µg/mL |  |  | > 100 µg/mL | 88.2% | > 100 µg/mL |  | > 100 µg/mL | > 273 µM |  |  | > 100 µg/mL |  |  |  |  | 8 | 8
6 | Cn1cccc1-c1nc2cc(NC(=O)c3ccccc3)ccc2[nH]1 |  |  | 4 |  | 94.3% |  |  |  |  |  |  |  |  |  |  |  |  | 
